Data reported in ChEMBL document CHEMBL1124174, “Substituted benzamides. 1. Potential nondopaminergic antagonists of chemotherapy-induced nausea and emesis” (J Med Chem, 1988).
“And” between values parts separate entries of the source, which are not always exact repeats. Equal values may be shown once.

Assays:
[1] = target: D(2) dopamine receptor (Canis lupus familiaris) (UniProt Q9GJU1); test: In vivo antagonism activity against dopamine D2 receptor was measured as emesis in dog when administered subcutaneously; format: functional, organism-based
Chain of D(2) dopamine receptor (Canis lupus familiaris) (Q9GJU1 whole entry): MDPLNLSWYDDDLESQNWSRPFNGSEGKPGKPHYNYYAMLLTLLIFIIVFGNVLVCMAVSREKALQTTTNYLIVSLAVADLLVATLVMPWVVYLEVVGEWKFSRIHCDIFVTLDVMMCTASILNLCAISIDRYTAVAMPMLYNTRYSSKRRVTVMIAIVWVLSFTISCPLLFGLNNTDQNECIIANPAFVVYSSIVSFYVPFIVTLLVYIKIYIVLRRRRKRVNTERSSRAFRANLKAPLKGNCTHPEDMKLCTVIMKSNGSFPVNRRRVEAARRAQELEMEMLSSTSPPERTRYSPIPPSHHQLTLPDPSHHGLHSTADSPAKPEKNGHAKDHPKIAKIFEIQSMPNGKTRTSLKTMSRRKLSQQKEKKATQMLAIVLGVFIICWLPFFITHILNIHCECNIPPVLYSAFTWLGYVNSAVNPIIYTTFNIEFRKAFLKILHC

[2] = test system: Canis familiaris; test: In vivo antagonism of cisplatin-induced emesis in dog measured as emetic episodes, twice the dose of 3 mg/kg in 2 dogs; format: functional, Canis lupus familiaris
Summary of the method: (§1)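 Nonfasted mature male or female beagles were dosed sc twice, 30 min before and 120 min after cisplatin (3 mg/kg iv; 3 mg/mL in warm 0.9% saline, used immediately). Emesis was observed up to 5 h; events within 2 min counted as one episode. Results were given as mean emetic episodes and % protection versus a dynamic control (historical and concurrent saline means pooled). t test versus saline.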

[3] = target: D(2) dopamine receptor (Rattus norvegicus, UniProt P61169); test: In vitro antagonistic activity against Dopamine receptor D2 was evaluated for the inhibition of [3H]spiperone binding
Chain of D(2) dopamine receptor (P61169 whole entry): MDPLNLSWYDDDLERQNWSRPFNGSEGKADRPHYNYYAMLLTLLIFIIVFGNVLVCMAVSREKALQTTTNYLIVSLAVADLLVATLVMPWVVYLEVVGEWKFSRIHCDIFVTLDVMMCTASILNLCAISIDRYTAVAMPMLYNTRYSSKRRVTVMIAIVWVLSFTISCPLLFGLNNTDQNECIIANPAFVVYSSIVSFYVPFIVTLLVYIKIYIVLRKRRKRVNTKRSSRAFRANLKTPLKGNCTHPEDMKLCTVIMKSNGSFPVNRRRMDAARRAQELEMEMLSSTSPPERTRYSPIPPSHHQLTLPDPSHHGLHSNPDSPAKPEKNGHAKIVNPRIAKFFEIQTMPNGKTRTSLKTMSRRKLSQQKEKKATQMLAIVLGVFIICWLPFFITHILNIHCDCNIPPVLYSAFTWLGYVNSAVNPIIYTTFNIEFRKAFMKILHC
Summary of the method: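 Rat striatal membranes were prepared by differential centrifugation in 50 mM Tris pH 7.4 at 4 °C. Membrane protein (10 mg) was incubated 15 min at 37 °C with 0.1 nM [3H]spiperone and varying competitor concentrations. Buffer: 50 mM Tris HCl pH 7.5, 0.1% ascorbic acid, pargyline, 120 mM NaCl, 5 mM KCl, 2 mM CaCl2, 1 mM MgCl2. (+)-Butaclamol defined nonspecific binding. Bound ligand was collected by filtration and scintillation counted. IC50 by log-logit regression.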

[4] = test system: Canis familiaris; test: In vivo antagonism of cisplatin-induced emesis in dog measured as percentage protection for twice the dose of 3 mg/kg in 2 dogs; format: functional, Canis lupus familiaris; summary of the method: as §1
[5] = test system: Mustela putorius furo; test: In vivo antagonism of cisplatin-induced emesis in ferret measured as emetic episodes, twice the dose of 3 mg/kg and in 3 ferrets; format: functional
Summary of the method: (§2)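 Nonfasted castrated male Fitch ferrets (1–1.5 kg) had jugular catheters implanted ≥48 h earlier under anesthesia. Compounds or saline were given iv twice, 5 min before and 90 min after cisplatin (12 mg/kg iv; 12 mg/mL in warm 0.9% saline). Emesis was observed up to 4 h; events within 1 min counted as one episode. Results were given as mean emetic episodes and % protection versus a pooled historical/concurrent control. t test versus saline.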

[6] = test system: Mustela putorius furo; test: In vivo antagonism of cisplatin-induced emesis in ferret measured as percentage protection for twice the dose of 3 mg/kg and in 3 ferrets; format: functional; summary of the method: as §2
[7] = target: D(2) dopamine receptor (Rattus norvegicus) (UniProt P61169); test: In vivo antagonism activity against D2 receptor was measured as stereotypy in rat when administered subcutaneously; format: functional, organism-based
Chain of D(2) dopamine receptor (Rattus norvegicus) (P61169 whole entry): as above
Summary of the method: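 Male Long Evans rats (275 g) were dosed sc in dilute aqueous HCl (pH 4.5-5.5) 30 min before apomorphine (1 mg/kg sc).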

[8] = target: D(2) dopamine receptor (Rattus norvegicus) (UniProt P61169); test: In vivo antagonistic activity against dopamine D2 receptor was measured as catalepsy in rat when administered subcutaneously; format: functional, organism-based
Summary of the method: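 Male Long Evans rats (275 g) received graded sc doses in dilute aqueous HCl (pH 4.5-5.5). They were observed 180 min for catalepsy, scored when the animal stayed stationary ≥15 s on a four-cork template.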

[9] = test system: Canis familiaris; test: In vivo antagonism of cisplatin-induced emesis in dog measured as emetic episodes, twice the dose of 6 mg/kg in 2 dogs; format: functional, Canis lupus familiaris; summary of the method: as §1
[10] = test system: Canis familiaris; test: In vivo antagonism of cisplatin-induced emesis in dog measured as percentage protection for twice the dose of 6 mg/kg in 2 dogs; format: functional, Canis lupus familiaris; summary of the method: as §1
[11] = test system: Mustela putorius furo; test: In vivo antagonism of cisplatin-induced emesis in ferret measured as percentage protection for twice the dose of 3 mg/kg and in 2 ferrets; format: functional; summary of the method: as §2
[12] = test system: Canis familiaris; test: In vivo antagonism of cisplatin-induced emesis in dog measured as emetic episodes, twice the dose of 1 mg/kg in 2 dogs; format: functional, Canis lupus familiaris; summary of the method: as §1
[13] = test system: Canis familiaris; test: In vivo antagonism of cisplatin-induced emesis in dog measured as percentage protection for twice the dose of 1 mg/kg in 2 dogs; format: functional, Canis lupus familiaris; summary of the method: as §1
[14] = test system: Mustela putorius furo; test: In vivo antagonism of cisplatin-induced emesis in ferret measured as percentage protection for twice the dose of 0.3 mg/kg and in 3 ferrets; format: functional; summary of the method: as §2
[15] = test system: Mustela putorius furo; test: In vivo antagonism of cisplatin-induced emesis in ferret measured as emetic episodes, twice the dose of 0.3 mg/kg and in 3 ferrets; format: functional; summary of the method: as §2
[16] = test system: Mustela putorius furo; test: In vivo antagonism of cisplatin-induced emesis in ferret measured as emetic episodes, twice the dose of 1 mg/kg and in 3 ferrets; format: functional; summary of the method: as §2
[17] = test system: Mustela putorius furo; test: In vivo antagonism of cisplatin-induced emesis in ferret measured as percentage protection for twice the dose of 1 mg/kg and in 3 ferrets; format: functional; summary of the method: as §2
[18] = test system: Canis familiaris; test: In vivo antagonism of cisplatin-induced emesis in dog measured as emetic episodes, twice the dose of 0.3 mg/kg in 2 dogs; format: functional, Canis lupus familiaris; summary of the method: as §1
[19] = test system: Canis familiaris; test: In vivo antagonism of cisplatin-induced emesis in dog measured as percentage protection for twice the dose of 0.3 mg/kg in 2 dogs; format: functional, Canis lupus familiaris; summary of the method: as §1
[20] = test system: Canis familiaris; test: In vivo antagonism of cisplatin-induced emesis in dog measured as emetic episodes, twice the dose of 3 mg/kg in 3 dogs; format: functional, Canis lupus familiaris; summary of the method: as §1
[21] = test system: Canis familiaris; test: In vivo antagonism of cisplatin-induced emesis in dog measured as emetic episodes, twice the dose of 6 mg/kg in 3 dogs; format: functional, Canis lupus familiaris
Summary of the method: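 Nonfasted mature male or female beagles received test compound or saline sc twice, 30 min before and 120 min after cisplatin (3 mg/kg iv; 3 mg/mL in warm 0.9% saline, used at once). Emesis observed up to 5 h. Emetic episode = expulsion of stomach content; events within 2 min counted as one. Protection calculated against a dynamic control (historical mean pooled with concurrent saline control).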

[22] = test system: Mustela putorius furo; test: In vivo antagonism of cisplatin-induced emesis in ferret measured as emetic episodes, twice the dose of 0. 3 mg/kg and in 3 ferrets; format: functional; summary of the method: as §2
[23] = test system: Mustela putorius furo; test: In vivo antagonism of cisplatin-induced emesis in ferret measured as percentage protection for twice the dose of 3 mg/kg

Structure (SMILES) | IC50 [3] [nM] | ED50 [7] [mg/kg] | ED50 [1] [mg/kg] | Protection [4] [%] | Emetic episodes [5] | Protection [6] [%] | ED50 [8] [mg/kg] | Emetic episodes [9] | Protection [10] [%] | Emetic episodes [12] | Protection [13] [%] | Protection [14] [%] | Emetic episodes [15] | other results
CCN(CC)CCNC(=O)c1cc(Cl)c(N)cc1OCC(=O)c1ccccc1 | > 1000 | > 40 | > 3 | 88 | 0 | 100 | > 40 |  |  |  |  |  |  | Emetic episodes [2]: 1.5
C=CCOc1cc(N)c(Cl)cc1C(=O)NCCN(CC)CC | > 1000 | > 40 | > 1 |  | 0.3 | 95 | > 40 | 1 | 90 | 3.5 | 72 | 30 | 4.7 | Emetic episodes [16]: 3; Protection [17]: 56%
CCN(CC)CCNC(=O)c1cc(Cl)c(N)cc1OC/C(C)=N/OC | > 1000 | > 40 |  |  | 0.7 | 90 | > 40 | 3.5 | 71 |  |  |  |  | 
C=C(C)COc1cc(N)c(Cl)cc1C(=O)NCCN(CC)CC | > 1000 | > 40 | > 3 | 68 | 2.3 | 70 | > 40 |  |  |  |  |  |  | Emetic episodes [2]: 4
C=CCCOc1cc(N)c(Cl)cc1C(=O)NCCN(CC)CC | > 1000 | > 40 | > 3 | 71 | 3.7 | 50 | > 40 |  |  |  |  |  |  | Emetic episodes [2]: 3.5
CCCOc1cc(N)c(Cl)cc1C(=O)NCCN(CC)CC | > 1000 | > 40 | > 3 |  | 2 | 70 | > 40 | 8 | 40 |  |  |  |  | 
CCC(=O)COc1cc(N)c(Cl)cc1C(=O)NCCN(CC)CC | > 1000 | > 40 | > 3 |  | 0.7 | 90 | > 40 |  |  | 0 | 100 | 0 | 7.3 | Emetic episodes [18]: 3
CCN(CC)CC/N=C(\NOC)c1cc(Cl)c(N)cc1OC | > 1000 | > 40 | > 1 |  | 8.3 | 0 | > 40 | 8.5 | 34 |  |  |  |  | 
CCN(CC)CCNC(=O)c1cc(Cl)c(N)cc1OC1CCCC[C@H]1OC (some centres not stated) | > 1000 | > 40 | > 3 |  | 1.3 | 82 | > 40 |  |  | 0 | 100 | 77 | 3.7 | Protection [19]: 70%; Emetic episodes [18]: 3.5; Emetic episodes [16]: 1.7; Protection [17]: 49%
CCN(CC)CCNC(=O)c1cc(Cl)c(N)cc1OCC#N | > 1000 | > 40 | > 3 | 63 | 0.7 | 90 | > 40 |  |  |  |  |  |  | Emetic episodes [20]: 4.7
C=CCN1CCCC1CNC(=O)c1cc2nn[nH]c2cc1OC (configuration not stated) [ALIZAPRIDE] |  | > 40 | 0.3 |  | 5 | 27 | > 40 |  |  |  |  |  |  | Emetic episodes [20]: 4.3; Emetic episodes [21]: 4.7; Protection ([4]; 3 mg/kg): 69% and 66%
CCN(CC)CCNC(=O)c1cc(Cl)c(N)cc1OC1CCCCC1=O (configuration not stated) | > 1000 | > 40 | > 3 |  | 0 | 100 | > 40 |  |  | 0 | 100 | 62 | 2.7 | Protection [19]: 88%; Emetic episodes [18]: 1.5
CCN(CC)CCNC(=O)c1cc(Cl)c(N)cc1OCC1COC(C)(C)O1 (configuration not stated) | > 1000 | > 40 | > 3 | 68 | 2 | 72 | > 40 |  |  |  |  |  |  | Emetic episodes [2]: 4
CCN(CC)CCNC(=O)c1cc(Cl)c(N)cc1OCC(OC)OC | > 1000 | > 40 | > 3 |  | 1.3 | 82 | > 40 |  |  | 1.5 | 88 | 0 |  | Emetic episodes [22]: 6.7

More lines, main results first:

IC50 [3] [nM] | ED50 [7] [mg/kg] | Structure (SMILES) | ED50 [1] [mg/kg] | Protection [4] [%] | Emetic episodes [5] | Protection [6] [%] | ED50 [8] [mg/kg] | Emetic episodes [9] | Protection [10] [%] | Emetic episodes [12] | Protection [13] [%] | Protection [14] [%] | Emetic episodes [15] | other results
> 1000 | > 40 | CCN(CC)CCNC(=O)c1cc(Cl)c(N)cc1O | > 1 |  |  |  | > 40 | 2 | 84 |  |  |  |  | Protection [11]: 40%
> 1000 |  | CCN(CC)CCNC(=O)c1cc(Cl)c(N)cc1OC[C@@H](C)O (stereo in doubt; 8f) |  |  |  |  |  |  |  |  |  | 0 | 8 | Emetic episodes ([18]; 0.3 mg/kg): 2; Emetic episodes ([12]; 1 mg/kg): 0; Protection ([13]; 1 mg/kg): 100%; Emetic episodes ([16]; 1 mg/kg): 5.7; Protection ([17]; 1 mg/kg): 22%
> 1000 |  | CCN(CC)CCNC(=O)c1cc(Cl)c(N)cc1OC(C)C(C)O (stereo in doubt; 8h) |  |  |  |  |  |  |  | 3 | 75 |  |  | Protection ([19]; 0.3 mg/kg): 60%; Emetic episodes ([18]; 0.3 mg/kg): 4.5; Protection ([14]; 0.3 mg/kg): 37%; Emetic episodes ([5]; 3 mg/kg): 0.3; Emetic episodes ([15]; 0.3 mg/kg): 4.7; Emetic episodes ([16]; 1 mg/kg): 2.3; Protection ([17]; 1 mg/kg): 68%; Protection ([6]; 3 mg/kg): 95%
> 1000 | > 40 | CCN(CC)CCNC(=O)c1cc(Cl)c(N)cc1OC(C)C#N (configuration not stated) | > 3 | 80 | 2.7 | 63 | > 40 |  |  |  |  |  |  | Emetic episodes [2]: 2.5
> 1000 | > 40 | CCN(CC)CCN1C(=O)c2cc(Cl)c(NC=O)cc2OC(C)=C1C | > 3 |  | 0 | 100 | > 40 |  |  |  |  |  |  | Protection [19]: 25%; Emetic episodes [18]: 9.5; Emetic episodes [22]: 4.7; Protection [23]: 32%
> 1000 | > 40 | CCN(CC)CCNC(=O)c1cc(Cl)c(N)cc1OCC(C)=O | > 3 |  | 0.7 | 90 | > 40 | 0.5 | 96 | 1.5 | 92 | 44 | 4 | Protection [19]: 60%; Emetic episodes [18]: 5; Emetic episodes [16]: 4.5; Protection [17]: 38%
